Experimental data published in ChEMBL document CHEMBL3352492, “Selenorhodamine photosensitizers for photodynamic therapy of P-glycoprotein-expressing cancer cells” (J Med Chem, 2014).
Active and inactive are the calls of the source. No cut-off for these calls is given here.

Tests used:
Colon 26 [1] = experiment: Photo-toxicity in mouse Colon 26 cells assessed as reduction in cell surviving fraction at 0.5 Jcm'-2 of continuous illumination with 350 to 700 nm light incubated for 48 hrs by sulforhodamine B assay; type: functional, cell-based; conditions: Colon 26, 48 h
Summary of the method: (§1)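 Colo-26 cells were incubated 1 h in the dark with 0.1–0.5 μM […], then irradiated up to 1.0 J cm^-2 with 350–700 nm tungsten–halogen light (3.7–4.1 mW cm^-2). Cells were kept 48 h and survival was measured by sulforhodamine B assay.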

Colon 26 [2] = experiment: Photo-toxicity against mouse Colon 26 cells at 0.15 uM incubated in dark for 1 hr then irradiated with light dose of 1 Jcm'-2 of 613 nm laser light measured after 48 hrs by sulforhodamine B assay; type: functional, cell-based
Summary of the method: (§2)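 Colo-26 murine colon carcinoma cells were grown in RPMI 1640 with L-glutamine, 10% FBS and 1% penicillin–streptomycin. They were plated at 10 000 cells/well and held 24 h. Selenorhodamine was added at 0.15 μM (final) and cells were kept 1 h in the dark. Cells were then irradiated with a tunable dye laser at λmax ± 2 nm, 3.2 mW cm⁻², to 1 J cm⁻². Medium was replaced, followed by 48 h at 37 °C, 5% CO₂. Viability was read by sulforhodamine B at 570 nm.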

Colon 26 [3] = experiment: Photo-toxicity in mouse Colon 26 cells assessed as reduction in cell surviving fraction at 1 Jcm'-2 of continuous illumination with 350 to 700 nm light incubated for 48 hrs by sulforhodamine B assay; type: functional, cell-based; conditions: Colon 26, 48 h; summary of the method: as §1
Colon 26 [4] = experiment: Potentiation of doxorubicin-induced cytotoxicity against mouse Colon 26 cells at 0.15 uM incubated in dark for 1 hr then irradiated with light dose of 1 Jcm'-2 of 613 nm laser light measured after 48 hrs by sulforhodamine B assay; type: functional, cell-based
Summary of the method: (§3)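 Colo-26 cells were plated at 10 000/well and held 24 h. Doxorubicin (0.005, 0.05, 0.5, 1.0 or 5.0 μM) was added with 0.15 μM selenorhodamine, both diluted in RPMI from stocks, with Dox-only and dye-only wells. After 1 h in the dark, cells were laser-irradiated at λmax ± 2 nm, 3.2 mW cm⁻², 1 J cm⁻². Fresh medium, then 48 h at 37 °C, 5% CO₂. Surviving fraction by SRB absorbance at 570 nm; six replicates.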

[5] = Lipophilicity, log P of the compound by pH 7.4 at 23 degC by UV-visible spectrophotometry based shake flask method; type: physicochemical; conditions: buffer
Summary of the method: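 Shake-flask method. A saturated n-octanol solution of dye was mixed with an equal volume of PBS, pH 7.4, at 23 °C for 3–5 min, then left 1 h to settle. The concentration in each layer was measured by UV–visible spectrophotometry.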

[6] = Permeability in MDCK2-MDR1 cells assessed as cell associated fraction by measuring mass fraction extracted from cell monolayer by methanol wash after 1 hr flux in apical to basolateral direction at 5 uM in presence of 4.3 mg/ml BSA and in presence of P-gp inhibitor LSN335984 by mass spectrometry; type: ADME, cell-based, Canis lupus familiaris; conditions: dog, mdck-ii
Summary of the method: (§4)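 MDCKII-MDR1 cells seeded at 50 000 cells cm^-2 on Transwell polycarbonate filters, used on day 6. After a rinse in DPBSH at 37 °C, monolayers were preincubated 30 min in 4.3 mg mL^-1 BSA/DPBSH with or without 5 μM P-gp inhibitor LSN 335984. Then 5 μM dye was added apically and run 1 h AB flux at 37 °C with nutation. Monolayers were rinsed in cold DPBS and extracted 3 min in methanol, and compound was quantified by LC-MS/MS. Cell-associated value is the percentage of added mass recovered.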

Colon 26 [7] = experiment: Potentiation of doxorubicin-induced cytotoxicity against mouse Colon 26 cells at 0.15 uM incubated in dark for 1 hr by sulforhodamine B assay; type: functional, cell-based
Summary of the method: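 Colo-26 cells were plated at 10 000/well and held 24 h. Doxorubicin (0.005–5.0 μM) was applied with or without 0.15 μM selenorhodamine, with Dox-only and dye-only controls, for 1 h in the dark with no irradiation. Medium was replaced, then 48 h at 37 °C, 5% CO₂. Surviving fraction by sulforhodamine B assay (570 nm); six replicates; Student's t-test pairwise.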

[8] = Permeability in MDCK2-MDR1 cells assessed as cell associated fraction by measuring mass fraction extracted from cell monolayer by methanol wash after 1 hr flux in apical to basolateral direction at 5 uM in presence of 4.3 mg/ml BSA and in absence of P-gp inhibitor LSN335984 by mass spectrometry; type: ADME, cell-based, Canis lupus familiaris; conditions: dog, mdck-ii; summary of the method: as §4
Colon 26 [9] = experiment: Dark toxicity in mouse Colon 26 cells assessed as cell surviving fraction at 0.1 to 0.5 uM incubated for 1 hr by sulforhodamine B assay; type: cell-based; conditions: colon 26, 1 h
Summary of the method: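 Colo-26 murine colon carcinoma cells, 10 000 per well, grown 24 h in RPMI 1640 with 10% FBS. Dye at 0.1–0.5 μM for 1 h in the dark, then fresh medium and 48 h at 37 °C, 5% CO2. Viability by sulforhodamine B, absorbance at 570 nm, reported as surviving fraction.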

Colon 26 [10] = experiment: Drug uptake in mouse Colon 26 cells at 0.5 uM in absence of 100 uM verapamil by flow cytometry; type: ADME, cell-based; conditions: colon 26, 0.5 µM
Summary of the method: (§5)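 Colo-26 cells given 0.5 μM dye for 1 h, with or without 100 μM verapamil. Uptake read by flow cytometry as relative fluorescence, excitation 561 nm and emission 710 nm. Error bars are SD.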

Colon 26 [11] = experiment: Photo-toxicity in mouse Colon 26 cells assessed as reduction in cell surviving fraction at =< 0.5 uM and up to 1 Jcm'-2 of continuous illumination with 350 to 700 nm light incubated for 48 hrs by sulforhodamine B assay; type: functional, cell-based
Summary of the method: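 Colo-26 cells, 10 000 per well, grown 24 h in RPMI 1640 with 10% FBS. Dye at ≤0.5 μM for 1 h in the dark. Irradiated up to 1.0 J cm^-2 with 350–700 nm tungsten–halogen light at 3.7–4.1 mW cm^-2, then 48 h at 37 °C. Survival by sulforhodamine B at 570 nm.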

Colon 26 [12] = experiment: Drug uptake in mouse Colon 26 cells at 0.5 uM in presence of 100 uM verapamil by flow cytometry; type: ADME, cell-based; conditions: colon 26, 0.5 µM; summary of the method: as §5
Colon 26 [13] = experiment: Photo-toxicity in mouse Colon 26 cells assessed as reduction in cell surviving fraction at 15 Jcm'-2 of continuous illumination with 360 to 800 nm light incubated for 48 hrs by sulforhodamine B assay; conditions: Colon 26, 48 h
Colon 26 [14] = experiment: Photo-toxicity in mouse Colon 26 cells assessed as reduction in cell surviving fraction at 0.15 uM at >5 Jcm'-2 of continuous illumination with 350 to 700 nm light incubated for 48 hrs by sulforhodamine B assay; type: functional, cell-based
[15] = Selectivity index, ratio of LD50 dark toxicity against mouse Colon 26 cells to EC50 for Photo-toxicity against mouse Colon 26 cells 1 Jcm'-2 of continuous illumination with 350 to 700 nm light; type: cell-based; conditions: read-out: Ratio LD50/EC50
Colon 26 [16] = experiment: Potentiation of 1 uM doxorubicin-induced cytotoxicity against mouse Colon 26 cells assessed as cell surviving fraction at 0.15 uM incubated in dark for 1 hr then irradiated with light dose of 1 Jcm'-2 of 611 nm laser light measured after 48 hrs by sulforhodamine B assay; type: functional; summary of the method: as §3
Colon 26 [17] = experiment: Photo-toxicity against mouse Colon 26 cells at 0.15 uM incubated in dark for 1 hr then irradiated with light dose of 1 Jcm'-2 of 611 nm laser light measured after 48 hrs by sulforhodamine B assay; type: functional, cell-based; summary of the method: as §2
[18] = Photo-stability assessed as drug degradation exposed to after 230 Jcm'-2 of continuous illumination with 500 to 800 nm light in solutions of 10% CH3OH in pH 7.4 buffer; type: physicochemical; conditions: solution of 10% CH3OH in pH 7.4 buffer, read-out: Drug degradation
[19] = Photo-stability assessed as drug degradation exposed to after 230 Jcm'-2 of continuous illumination with 350 to 800 nm light in solutions of 10% CH3OH in pH 7.4 buffer; type: physicochemical; conditions: solution of 10% CH3OH in pH 7.4 buffer, read-out: Drug degradation
Colon 26 [20] = experiment: Potentiation of 0.5 uM doxorubicin-induced cytotoxicity against mouse Colon 26 cells at 0.15 uM incubated in dark for 1 hr then irradiated with light dose of 1 Jcm'-2 of 611 nm laser light measured after 48 hrs by sulforhodamine B assay; type: functional, cell-based; summary of the method: as §3
Colon 26 [21] = experiment: Photo-toxicity in mouse Colon 26 cells assessed as reduction in cell surviving fraction at 0.15 uM at 1 Jcm'-2 of continuous illumination with 350 to 700 nm light incubated for 48 hrs by sulforhodamine B assay; type: functional, cell-based

Structure (SMILES) | EC50 (Colon 26 [1]) | EC50 (Colon 26 [3]) | logD [5] | Activity (Colon 26 [7]) | Activity (Colon 26 [9]) | Drug uptake (Colon 26 [10]) | Activity (Colon 26 [11]) | fold change (FC) (Colon 26 [12]) | other results
CN1CCC(C)(C)c2cc3c(-c4ccc(C(=O)N5CCCCC5)s4)c4ccc(=[N+](C)C)cc-4[se]c3cc21.[Cl-] | > 500 nM | 410 nM | 2.23 | inactive | – | – | – | – | Activity (Colon 26 [2]): inactive; Activity (Colon 26 [4]): inactive; Activity [6]: 39%; Activity [8]: 16%
CCN(CC)C(=S)c1ccc(-c2c3ccc(=[N+](C)C)cc-3sc3cc4c(cc23)C(C)(C)CCN4C)s1.F[P-](F)(F)(F)(F)F | – | – | – | – | > 0.95 | Active | inactive | 1.3 | –
CCN(CC)C(=O)c1ccc(-c2c3ccc(=[N+](C)C)cc-3sc3cc4c(cc23)C(C)(C)CCN4C)s1.F[P-](F)(F)(F)(F)F | – | – | – | – | > 0.95 | – | inactive | 7 | –
CN1CCC(C)(C)c2cc3c(-c4ccc(C(=O)N5CCCCC5)s4)c4ccc(=[N+](C)C)cc-4sc3cc21.F[P-](F)(F)(F)(F)F | – | – | – | – | > 0.95 | – | inactive | – | –
CN(C)c1ccc(-c2cc(-c3ccc(N)cc3)[s+]c(-c3ccc(N)cc3)c2)cc1 | – | – | – | – | – | – | – | – | EC50 (Colon 26 [13]): 70 nM
CCN(CC)C(=O)c1ccc(-c2c3ccc(=[N+](C)C)cc-3[se]c3cc4c(cc23)C(C)(C)CCN4C)s1.[Cl-] | 310 nM | 300 nM | 2.26 | inactive | – | – | – | 5 | Activity (Colon 26 [14]): Active; Activity (Colon 26 [2]): inactive; selectivity ratio [15]: 26; Activity (Colon 26 [4]): inactive
CN1CCC(C)(C)c2cc3c(-c4ccc(C(=S)N5CCCCC5)s4)c4ccc(=[N+](C)C)cc-4sc3cc21.F[P-](F)(F)(F)(F)F | – | – | – | – | > 0.95 | Active | inactive | – | Drug uptake (Colon 26 [12]): Not Active
CCN(CC)C(=S)c1ccc(-c2c3ccc(=[N+](C)C)cc-3[se]c3cc4c(cc23)C(C)(C)CCN4C)s1.[Cl-] | 200 nM | 170 nM | 2.41 | inactive | – | Active | – | 1.3 | Activity (Colon 26 [16]): <=0.2; Activity (Colon 26 [17]): Active; degraded [18]: 50%; degraded [19]: 50%; Activity (Colon 26 [20]): Active; selectivity ratio [15]: 56; Activity (Colon 26 [21]): Active
CN1CCC(C)(C)c2cc3c(-c4ccc(C(=S)N5CCCCC5)s4)c4ccc(=[N+](C)C)cc-4[se]c3cc21.[Cl-] | 220 nM | 140 nM | 1.61 | inactive | – | Active | – | – | Activity (Colon 26 [16]): <=0.2; Activity (Colon 26 [17]): Active; degraded [18]: 50%; degraded [19]: 50%; Activity (Colon 26 [20]): Active; Activity [6]: 55%; Activity [8]: 45%; Activity (Colon 26 [21]): Active
